Activity calls are given as the source filed them. The rule behind the calls is not given here.
Columns and labels:
[1] = test system: Escherichia coli; assay: Bactericidal activity against […] Escherichia coli ATCC BAA 2452 assessed as inhibition of bacterial growth at 4 times of MIC incubated for 4 hrs by Time kill assay; format: functional
Procedure, shortened: (§1)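 Aliquots taken every 30 min for 4 h and plated on agar for viable colony counts. Two independent experiments in triplicate.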

[2] = test system: Cell membrane; assay: Disruption of cell membrane in methicillin resistant Staphylococcus aureus ATCC BAA 1556 assessed as cell membrane perturbation measured after 1 hrs by DAPI and PI double staining based fluorescence microscopic analysis; format: subcellular
Procedure, shortened: (§2)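 Mid-log cells washed in PBS (10 mM, pH 7.3), 10^7 CFU/mL, treated at MIC and 4× MIC for 1 h. Pelleted and washed, then stained with PI for 15 min at 37 °C in the dark, then DAPI for 15 min at 37 °C in the dark. Untreated controls. Imaged by fluorescence microscopy, 60× oil objective.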

[3] = test system: Escherichia coli; assay: Bactericidal activity against […] Escherichia coli ATCC BAA 2452 assessed as inhibition of bacterial growth at MIC to 4 times of MIC by Time kill assay; format: functional, organism-based; settings: time 4.0 hrs, TDE = time-dependent effect; procedure, shortened: as §1
[4] = test system: Cell membrane; assay: Disruption of cell membrane in methicillin resistant Staphylococcus aureus ATCC BAA 1556 assessed as cell membrane perturbation at 4 times of MIC measured after 1 hrs by DAPI and PI double staining based fluorescence microscopic analysis; procedure, shortened: as §2
[5] = test system: Escherichia coli; assay: Induction of membrane morphological changes in Escherichia coli ATCC BAA-2452 assessed as cellular debris formation at 4 times of MIC measured after 1 hrs by FE-SEM analysis; format: functional, organism-based
Procedure, shortened: (§3)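 E. coli ATCC BAA-2452 grown to exponential phase in MHB at 37 °C with shaking, then diluted to 2 × 10^6 CFU/mL. […] Cells were PBS-washed and fixed 3 h in 4% glutaraldehyde in 0.2 M cacodylate. Then ethanol-dehydrated, HMDS-dried, Au/Pd-coated and imaged by FE-SEM. Untreated control.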

[6] = test system: Staphylococcus aureus; assay: Induction of membrane morphological changes in methicillin resistant Staphylococcus aureus ATCC BAA 1556 assessed as cellular debris formation at 4 times of MIC measured after 1 hrs by FE-SEM analysis; format: functional, organism-based
Procedure, shortened: (§4)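 Methods give 30 min; legend gives 1 h. Washed, fixed in 4% glutaraldehyde in 0.2 M Na-cacodylate for 3 h, dehydrated through graded ethanol, dried with HMDS, Au/Pd-coated (~20 nm) and imaged by SEM. Untreated cells as control.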

[7] = test system: Staphylococcus aureus; assay: Antibacterial activity against methicillin resistant Staphylococcus aureus ATCC BAA 1556 assessed as fold increase in MIC incubated for 24 hrs in presence of Mg2+ ions by CLSI based broth microdilution method; format: functional
Procedure, shortened: (§5)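 CLSI broth microdilution. Overnight cultures diluted in cation-adjusted Mueller Hinton broth to 10^6 CFU/mL, mixed 1:1 with 2-fold serial peptide dilutions, 24 h at 37 °C. […] MIC is the lowest concentration inhibiting growth. Three independent assays in triplicate.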

[8] = test system: Escherichia coli; assay: Antibacterial activity against Escherichia coli ATCC 25922 assessed as fold increase in MIC incubated for 24 hrs in presence of Ca2+ ions by CLSI based broth microdilution method; format: functional
Procedure, shortened: (§6)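 E. coli MICs by CLSI broth microdilution in cation-adjusted Mueller Hinton broth. […] Inoculum was 10^6 CFU/mL with 2-fold serial peptide dilutions, incubated 24 h at 37 °C. MIC is the lowest concentration inhibiting growth. Three independent assays, each in triplicate.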

[9] = test system: Staphylococcus aureus; assay: Antibacterial activity against methicillin resistant Staphylococcus aureus ATCC BAA 1556 assessed as fold increase in MIC incubated for 24 hrs in presence of NH4+ ions by CLSI based broth microdilution method; format: functional; procedure, shortened: as §5
[10] = test system: HepaRG; assay: Antiproliferative activity human HepaRG cells assessed as reduction in cell viability at 250 ug/ml incubated for 24 hrs by MTS assay; format: functional; settings: dose 250 µg/ml
Procedure, shortened: (§7)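 Cells seeded at 10,000 per well 24 h before treatment. Media: MRC-5 and HEK293 in DMEM with 10% FBS; HepaRG in William's E with GlutaMAX; HEKa in Dermal Cell Basal medium plus keratinocyte growth kit. Peptide at 10–250 μg/mL in triplicate for 24 h, 37 °C, 5% CO2. MTS added for 2 h, then A490 read. Survival is blank-corrected OD as % of untreated control.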

[11] = test system: Staphylococcus aureus; assay: Induction of membrane morphological changes in methicillin resistant Staphylococcus aureus ATCC BAA 1556 assessed as cell surface wrinkling at 4 times of MIC measured after 1 hrs by FE-SEM analysis; format: functional, organism-based; procedure, shortened: as §4
[12] = test system: Escherichia coli; assay: Antibacterial activity against Escherichia coli ATCC 25922 assessed as fold increase in MIC incubated for 24 hrs in presence of NH4+ ions by CLSI based broth microdilution method; format: functional; procedure, shortened: as §6
[13] = test system: Escherichia coli; assay: Induction of membrane morphological changes in Escherichia coli ATCC BAA-2452 assessed as cell surface blebs formation at 4 times of MIC measured after 1 hrs by FE-SEM analysis; format: functional, organism-based; procedure, shortened: as §3
[14] = test system: Staphylococcus aureus; assay: Antibacterial activity against methicillin resistant Staphylococcus aureus ATCC BAA 1556 assessed as fold increase in MIC incubated for 24 hrs in presence of Na+ ions by CLSI based broth microdilution method; format: functional; procedure, shortened: as §5
[15] = test system: Staphylococcus aureus; assay: Induction of membrane morphological changes in methicillin resistant Staphylococcus aureus ATCC BAA 1556 assessed as cell surface roughening at 4 times of MIC measured after 1 hrs by FE-SEM analysis; format: functional, organism-based; procedure, shortened: as §4
[16] = Antiproliferative activity human HEKa cells assessed as reduction in cell viability at 250 ug/ml incubated for 24 hrs by MTS assay; format: functional; settings: dose 250 µg/ml; procedure, shortened: as §7

With H-KWLKKWLKWWKK-NH2 as the substance, how does the “inhibition (INH)” value [1] read?
Its value is 70%.

And the Activity [2]?
The Activity was “Dose-Dependent Effect”.

What about the inhibition [3] of the same substance?
The inhibition was “Tde”.

What about the Activity [4] of the same substance?
The Activity was “Active”.

What about the Activity [5] of the same substance?
Its Activity is “Active”.

What about the Activity [6] of the same substance?
Its Activity is “Active”.

What about the “fold change (FC)” value [7] of the same substance?
The value was 2.

What about the “fold change (FC)” value [8] of the same substance?
Its value is 2.

What about the “fold change (FC)” value [9] of the same substance?
Its value is 2.

What about the Activity [10] of the same substance?
Its Activity is >60%.

And the Activity [11]?
The Activity was “Active”.

And the “fold change (FC)” value [12]?
The value was 2.

And the Activity [13]?
Its Activity is “Active”.

And the “fold change (FC)” value [14]?
Its value is 2.

What about the Activity [15] of the same substance?
Its Activity is “Active”.

Which Activity [16] does the source give for H-RWLRRWLRWWRR-NH2 here?
The Activity was <30%.

What about the Activity [2] of the same substance?
The Activity was “Dose-Dependent Effect”.

What about the inhibition [3] of the same substance?
The inhibition was “Tde”.

And the Activity [4]?
The Activity was “Active”.

What about the “fold change (FC)” value [7] of the same substance?
Its value is 2.

What about the “fold change (FC)” value [8] of the same substance?
The value was 2.

And the “fold change (FC)” value [9]?
The value was 2.

What about the Activity [10] of the same substance?
Its Activity is <30%.

What about the “fold change (FC)” value [12] of the same substance?
Its value is 2.

What about the “fold change (FC)” value [14] of the same substance?
Its value is 2.
